# Activity calls are given as the source filed them. The rule behind the calls is not given here.
# What was measured:
# [1] = Ratio of drug level in brain to plasma in Sprague-Dawley rat at 30 mg/kg, po after 24 hrs; format: ADME, organism-based; set-up: dose 30 mg/kg, route oral; conditions: read-out: BPR
# [2] = Half life in Sprague-Dawley rat at 10 mg/kg, po by HPLC/MS/MS analysis; format: ADME, organism-based; set-up: dose 10 mg/kg, route oral; conditions: in vivo
# Outline: (§1)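 Male rats fasted overnight before oral dosing; 10 mg/kg po and 2 mg/kg iv in 80% PEG400/20% phosphate buffered saline. Jugular vein blood was sampled at 0.25–21 h over 24 h, and heparin plasma was assayed by HPLC/MS/MS (MRM, positive electrospray, internal standard; LLOQ 1 ng/mL, ULOQ 2000 ng/mL). %F is taken relative to the 2 mg/kg iv dose. Mean of n = 3 animals.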
# Canis familiaris [3] = test: Ex vivo inhibition of serotonin-mediated amplification of collagen-stimulated platelet aggregation in Beagle dog at 1 mg/kg, po for 10 days measured after 10 days; format: functional, organism-based; set-up: dose 1 mg/kg; conditions: Canis lupus familiaris
# Outline: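 Beagle dogs dosed orally with 1 mg/kg daily for 10 days. Serotonin-mediated amplification of collagen-stimulated aggregation then measured in whole blood ex vivo.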
# Canis familiaris [4] = test: Antithrombotic activity in Beagle dog Folts model of recurrent coronary thrombosis model assessed as inhibition of thrombosis occurrence at 0.07 mg/kg, iv bolus dose followed by continuous fusion of 1.16 ug/kg/min, iv administered before onset of thrombosis; format: functional; conditions: Canis lupus familiaris
# Outline: (§2)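 Anesthetized dogs in the Folts model of recurrent coronary thrombosis. Given 0.07 mg/kg iv bolus followed by continuous iv infusion of 1.16 μg/kg/min, either before or after onset of recurrent thrombosis. Read-out is flow-time area, compared with saline controls.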
# [5] = AUC (0 to last) in Sprague-Dawley rat at 10 mg/kg, po after 24 hrs by HPLC/MS/MS analysis; format: ADME, organism-based; set-up: time 0 - last, dose 10 mg/kg, route oral; conditions: plasma; outline: as §1
# [6] = Bioavailability in dog at 2 mg/kg, iv after 24 hrs by HPLC/MS/MS analysis; format: ADME, organism-based, Canis lupus familiaris; conditions: in vivo
# Outline: (§3)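 Oral dose 10 mg/kg; %F calculated relative to a 2 mg/kg iv dose. Values are the mean of n = 3 animals.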
# Canis familiaris [7] = test: Ex vivo inhibition of serotonin-mediated amplification of collagen-stimulated platelet aggregation in Beagle dog at 10 mg/kg, po administered as single dose measured after 6 hrs; format: functional; conditions: Canis lupus familiaris
# Outline: (§4)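 Beagle dogs given a single oral dose of 10 mg/kg. Serotonin-mediated amplification of collagen-stimulated aggregation measured in whole blood ex vivo at 1, 6, 12 and 24 h post-dose.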
# Canis familiaris [8] = test: Ex vivo inhibition of serotonin-mediated amplification of collagen-stimulated platelet aggregation in Beagle dog at 10 mg/kg, po administered as single dose measured after 24 hrs; format: functional; conditions: Canis lupus familiaris; outline: as §4
# [9] = Half life in monkey at 10 mg/kg, po by HPLC/MS/MS analysis; format: ADME, organism-based, Macaca mulatta; set-up: dose 10 mg/kg, route oral; conditions: rhesus monkey, in vivo; outline: as §3
# [10] = Total clearance in monkey at 2 mg/kg, iv after 24 hrs by HPLC/MS/MS analysis; format: ADME, organism-based, Macaca mulatta; set-up: dose 2 mg/kg, route intravenous; conditions: rhesus monkey, in vivo; outline: as §3
# [11] = Volume of distribution at steady state in Sprague-Dawley rat at 2 mg/kg, iv after 24 hrs by HPLC/MS/MS analysis; format: ADME, organism-based; set-up: dose 2 mg/kg, route intravenous; conditions: in vivo, read-out: Vdss; outline: as §1
# [12] = Cmax in Sprague-Dawley rat at 10 mg/kg, po after 24 hrs by HPLC/MS/MS assay; format: ADME, organism-based; set-up: dose 10 mg/kg, route oral; conditions: in vivo; outline: as §1
# [13] = Cmax in dog at 10 mg/kg, po after 24 hrs by HPLC/MS/MS assay; format: ADME, organism-based, Canis lupus familiaris; set-up: dose 10 mg/kg, route oral; conditions: in vivo; outline: as §3
# [14] = Antiplatelet activity in dog platelet rich plasma assessed as inhibition of ADP-induced aggregation treated 10 mins after ADP challenge measured after 3 mins by turbidimetry; format: functional; conditions: Canis lupus familiaris
# [15] = Volume of distribution at steady state in dog at 2 mg/kg, iv after 24 hrs by HPLC/MS/MS analysis; format: ADME, organism-based, Canis lupus familiaris; set-up: dose 2 mg/kg, route intravenous; conditions: in vivo, read-out: Vdss; outline: as §3
# Canis familiaris [16] = test: Ex vivo inhibition of serotonin-mediated amplification of collagen-stimulated platelet aggregation in Beagle dog at 10 mg/kg, po administered as single dose measured after 12 hrs; format: functional; conditions: Canis lupus familiaris; outline: as §4
# [17] = Cmax in monkey at 10 mg/kg, po after 24 hrs by HPLC/MS/MS assay; format: ADME, organism-based, Macaca mulatta; set-up: dose 10 mg/kg, route oral; conditions: rhesus monkey, in vivo; outline: as §3
# [18] = Total clearance in Sprague-Dawley rat at 2 mg/kg, iv after 24 hrs by HPLC/MS/MS analysis; format: ADME, organism-based; set-up: dose 2 mg/kg, route intravenous; conditions: in vivo; outline: as §1
# [19] = Half life in dog at 10 mg/kg, po by HPLC/MS/MS analysis; format: ADME, organism-based, Canis lupus familiaris; set-up: dose 10 mg/kg, route oral; conditions: in vivo; outline: as §3
# [20] = AUC (0 to last) in monkey at 10 mg/kg, po after 24 hrs by HPLC/MS/MS analysis; format: ADME, organism-based, Macaca mulatta; set-up: time 0 - last, dose 10 mg/kg, route oral; conditions: rhesus monkey, plasma; outline: as §3
# [21] = Antiplatelet activity in human platelet rich plasma assessed as inhibition of ADP-induced aggregation preincubated for 1 min before 5-HT and ADP challenge measured after 3 mins by turbidimetry
# [22] = Total clearance in dog at 2 mg/kg, iv after 24 hrs by HPLC/MS/MS analysis; format: ADME, organism-based, Canis lupus familiaris; set-up: dose 2 mg/kg, route intravenous; conditions: in vivo; outline: as §3
# [23] = target: T1, 5-hydroxytryptamine receptor 2A (Homo sapiens, UniProt P28223); test: Displacement of [125I]DOI from human recombinant 5HT2A receptor expressed in HEK293 cells by scintillation counting; format: cell-based
# T1 sequence (P28223 whole entry): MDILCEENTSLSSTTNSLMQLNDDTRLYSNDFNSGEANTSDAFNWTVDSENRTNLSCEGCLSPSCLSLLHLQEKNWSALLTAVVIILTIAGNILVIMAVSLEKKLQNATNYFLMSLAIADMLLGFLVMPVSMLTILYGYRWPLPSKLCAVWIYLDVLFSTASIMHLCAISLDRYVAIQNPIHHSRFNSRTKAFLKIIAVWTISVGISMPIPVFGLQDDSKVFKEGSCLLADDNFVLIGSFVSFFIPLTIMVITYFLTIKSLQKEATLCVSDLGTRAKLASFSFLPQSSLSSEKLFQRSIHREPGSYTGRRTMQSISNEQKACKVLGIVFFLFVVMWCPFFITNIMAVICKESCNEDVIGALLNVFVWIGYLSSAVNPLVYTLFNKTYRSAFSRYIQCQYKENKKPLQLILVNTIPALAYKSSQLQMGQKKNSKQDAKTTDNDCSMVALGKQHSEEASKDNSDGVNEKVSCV
# Outline: (§5)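 Crude plasma membranes from HEK293 cells stably expressing the human receptor (5–25 μg protein), in 20 mM HEPES pH 7.4 with 10 mM MgCl2. Incubated with 0.5 nM [125I]DOI and test compound (1 pM–10 μM) for 1 h at room temperature; nonspecific binding defined with 10 μM cold DOI. Filtered, washed with ice-cold Tris buffer and scintillation counted in triplicate.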
# Canis familiaris [24] = test: Antithrombotic activity in Beagle dog Folts model of recurrent coronary thrombosis model assessed as inhibition of thrombosis occurrence at 0.07 mg/kg, iv bolus dose followed by continuous fusion of 1.16 ug/kg/min, iv administered after onset of thrombosis; format: functional; conditions: Canis lupus familiaris; outline: as §2
# hERG (KCNH2) = hERG (KCNH2) (Homo sapiens, UniProt Q12809); test: Inhibition of human ERG at 3 uM by patch clamp assay
# Sequence of hERG (KCNH2) (Q12809 whole entry): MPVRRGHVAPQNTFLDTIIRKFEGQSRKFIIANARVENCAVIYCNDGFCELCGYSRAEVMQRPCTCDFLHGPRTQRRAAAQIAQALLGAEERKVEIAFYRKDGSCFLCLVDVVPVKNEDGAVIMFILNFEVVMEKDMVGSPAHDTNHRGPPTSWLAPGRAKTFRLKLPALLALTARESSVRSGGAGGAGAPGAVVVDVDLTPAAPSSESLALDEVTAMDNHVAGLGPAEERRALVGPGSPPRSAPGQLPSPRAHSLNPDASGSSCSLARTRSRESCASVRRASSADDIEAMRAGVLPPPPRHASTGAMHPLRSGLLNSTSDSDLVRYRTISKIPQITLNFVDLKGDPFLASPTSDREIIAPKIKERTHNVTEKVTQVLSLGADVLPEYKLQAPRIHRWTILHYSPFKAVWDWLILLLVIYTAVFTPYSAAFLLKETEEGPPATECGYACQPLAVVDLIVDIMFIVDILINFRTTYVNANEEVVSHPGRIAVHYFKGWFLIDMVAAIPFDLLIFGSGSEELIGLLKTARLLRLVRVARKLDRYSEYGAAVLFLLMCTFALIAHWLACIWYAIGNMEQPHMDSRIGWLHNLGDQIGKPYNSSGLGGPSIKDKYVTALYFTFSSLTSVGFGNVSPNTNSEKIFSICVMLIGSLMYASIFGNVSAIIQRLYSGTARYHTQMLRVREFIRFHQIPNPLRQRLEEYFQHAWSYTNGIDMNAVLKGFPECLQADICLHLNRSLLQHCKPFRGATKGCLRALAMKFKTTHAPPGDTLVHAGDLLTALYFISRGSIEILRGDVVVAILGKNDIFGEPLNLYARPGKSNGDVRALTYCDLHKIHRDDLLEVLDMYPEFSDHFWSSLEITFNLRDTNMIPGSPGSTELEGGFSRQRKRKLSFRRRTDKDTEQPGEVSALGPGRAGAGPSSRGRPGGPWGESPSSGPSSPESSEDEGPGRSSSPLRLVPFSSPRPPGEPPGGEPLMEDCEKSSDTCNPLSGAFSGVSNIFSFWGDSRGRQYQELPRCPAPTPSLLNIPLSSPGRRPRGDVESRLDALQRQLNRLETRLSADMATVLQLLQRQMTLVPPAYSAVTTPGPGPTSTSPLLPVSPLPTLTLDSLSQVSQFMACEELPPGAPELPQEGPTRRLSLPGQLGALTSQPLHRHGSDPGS
# [25] = target: T1, 5-hydroxytryptamine receptor 2A; test: Inverse agonist activity at human 5HT2A receptor expressed in HEK293 cells assessed as inhibition of inositol phosphate accumulation; format: functional, cell-based
# [26] = Volume of distribution at steady state in monkey at 2 mg/kg, iv after 24 hrs by HPLC/MS/MS analysis; format: ADME, organism-based, Macaca mulatta; set-up: dose 2 mg/kg, route intravenous; conditions: rhesus monkey, in vivo, read-out: Vdss; outline: as §3
# [27] = target: 5-hydroxytryptamine receptor 2B (Homo sapiens, UniProt P41595); test: Displacement of [125I]DOI from human recombinant 5HT2B receptor expressed in HEK293 cells by scintillation counting; format: cell-based
# Sequence of 5-hydroxytryptamine receptor 2B (P41595 whole entry): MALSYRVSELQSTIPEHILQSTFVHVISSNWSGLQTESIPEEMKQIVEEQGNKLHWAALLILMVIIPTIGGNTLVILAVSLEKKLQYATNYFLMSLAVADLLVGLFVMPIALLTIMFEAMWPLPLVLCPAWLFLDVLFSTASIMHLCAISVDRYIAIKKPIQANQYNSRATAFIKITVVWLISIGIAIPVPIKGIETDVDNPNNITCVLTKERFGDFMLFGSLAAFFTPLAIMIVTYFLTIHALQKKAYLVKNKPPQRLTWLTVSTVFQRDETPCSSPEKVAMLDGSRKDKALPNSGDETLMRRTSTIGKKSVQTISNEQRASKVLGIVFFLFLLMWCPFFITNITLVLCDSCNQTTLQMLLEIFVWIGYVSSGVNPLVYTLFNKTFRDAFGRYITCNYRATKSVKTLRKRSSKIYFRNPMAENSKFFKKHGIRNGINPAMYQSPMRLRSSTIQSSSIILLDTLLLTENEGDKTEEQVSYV
# [28] = Bioavailability in monkey at 2 mg/kg, iv after 24 hrs by HPLC/MS/MS analysis; format: ADME, organism-based, Macaca mulatta; conditions: rhesus monkey, in vivo; outline: as §3
# [29] = AUC (0 to last) in dog at 10 mg/kg, po after 24 hrs by HPLC/MS/MS analysis; format: ADME, organism-based, Canis lupus familiaris; set-up: time 0 - last, dose 10 mg/kg, route oral; conditions: plasma; outline: as §3
# [30] = Bioavailability in Sprague-Dawley rat at 2 mg/kg, iv after 24 hrs by HPLC/MS/MS analysis; format: ADME, organism-based; conditions: in vivo; outline: as §1
# [31] = target: Voltage-gated inwardly rectifying potassium channel KCNH2 (Homo sapiens, UniProt Q12809); test: Inhibition of human ERG by patch clamp assay
# Sequence of Voltage-gated inwardly rectifying potassium channel KCNH2 (Q12809 whole entry): as the sequence (Q12809 whole entry) above
# [32] = target: T2, 5-hydroxytryptamine receptor 2C (Homo sapiens, UniProt P28335); test: Displacement of [125I]DOI from human recombinant 5HT2C receptor expressed in HEK293 cells by scintillation counting; format: cell-based; outline: as §5
# T2 sequence (P28335 whole entry): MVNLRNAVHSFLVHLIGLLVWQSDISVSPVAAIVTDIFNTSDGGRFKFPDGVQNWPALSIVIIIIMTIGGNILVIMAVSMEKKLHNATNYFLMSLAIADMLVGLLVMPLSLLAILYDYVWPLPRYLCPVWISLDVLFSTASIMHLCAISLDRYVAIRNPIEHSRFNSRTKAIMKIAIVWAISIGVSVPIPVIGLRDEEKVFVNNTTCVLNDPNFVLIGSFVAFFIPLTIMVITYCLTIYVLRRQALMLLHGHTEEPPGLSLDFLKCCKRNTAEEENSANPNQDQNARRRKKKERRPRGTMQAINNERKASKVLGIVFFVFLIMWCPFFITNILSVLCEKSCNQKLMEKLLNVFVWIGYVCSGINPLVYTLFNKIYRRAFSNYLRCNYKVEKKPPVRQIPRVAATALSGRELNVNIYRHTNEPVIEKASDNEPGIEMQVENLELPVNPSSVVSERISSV
# Canis familiaris [33] = test: Ex vivo inhibition of serotonin-mediated amplification of collagen-stimulated platelet aggregation in Beagle dog at 10 mg/kg, po administered as single dose measured after 1 hr; format: functional, organism-based; set-up: dose 10 mg/kg; conditions: Canis lupus familiaris; outline: as §4
smiles,measurement,setting,value
COc1cccc(C(=O)Nc2ccc(OCCN3CCOCC3)c(-c3ccnn3C)c2)c1 [TEMANOGREL],Kp at 24 h,[1],0.05
same,half-life,[2],1 h
same,inhibition,Canis familiaris [3],Active
same,inhibition in vivo at 0.07 mg/kg,Canis familiaris [4],58%
same,AUC(0-t) at 24 h,[5],43 ng·h/mL
same,bioavailability,[6],45%
same,inhibition in vivo at 10 mg/kg,Canis familiaris [7],86%
same,inhibition in vivo at 10 mg/kg,Canis familiaris [8],58%
same,half-life,[9],2.1 h
same,clearance,[10],15 mL/min/kg
same,Vd,[11],29 L/kg
same,Cmax,[12],58 ng/mL
same,Cmax,[13],2280 ng/mL
same,IC50,[14],23.1 nM
same,Vd,[15],1.3 L/kg
same,inhibition in vivo at 10 mg/kg,Canis familiaris [16],57%
same,Cmax,[17],1460 ng/mL
same,clearance,[18],367 mL/min/kg
same,half-life,[19],0.9 h
same,AUC(0-t) at 24 h,[20],1920 ng·h/mL
same,IC50,[21],8.7 nM
same,clearance,[22],20 mL/min/kg
same,Ki,[23],4.9 nM
same,inhibition in vivo at 0.07 mg/kg,Canis familiaris [24],58%
same,inhibition at 3 µM,hERG (KCNH2),32%
same,IC50,[25],5.2 nM
same,Vd,[26],0.6 L/kg
same,Ki,[27],> 10000 nM
same,bioavailability,[28],16%
same,AUC(0-t) at 24 h,[29],3540 ng·h/mL
same,bioavailability,[30],10%
same,IC50,[31],11000 nM
same,Ki,[32],> 10000 nM
same,inhibition,Canis familiaris [33],Active

# — ChEMBL document CHEMBL1155506 (J Med Chem, 2010)
